Measured values from ChEMBL document CHEMBL1154735, “A strategy to minimize reactive metabolite formation: discovery of (S)-4-(1-cyclopropyl-2-methoxyethyl)-6-[6-(difluoromethoxy)-2,5-dimethylpyridin-3-ylamino]-5-oxo-4,5-dihydropyrazine-2-carbonitrile as a potent, orally bioavailable corticotropin-releasing factor-1 receptor antagonist” (J Med Chem, 2009).
≈ marks a conversion by molar mass, not a printed value.

How the values were obtained:
[1] = Solubility in simulated intestinal fluid; type: physicochemical
In short: (§1)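 Solubility measured in simulated gastric fluid and in simulated intestinal fluid (fed state).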

[2] = tested on: Rattus norvegicus; experiment: Total plasma concentration in Sprague-Dawley rat at 1.8 mg/kg, po after 1 to 3 hrs by LC/MS/MS analysis; type: ADME, organism-based; design: dose 1.8 mg/kg, route oral; conditions: in vivo
[3] = Drug metabolism in bile duct cannulated Sprague-Dawley rat assessed as GSH adduct formation in bile at 20 mg/kg, po after 24 hrs by HPLC/UV/MS analysis; type: ADME, organism-based; design: dose 20 mg/kg, route oral; conditions: in vivo
In short: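 Male Sprague–Dawley bile duct cannulated rats (n = 3) dosed orally at 20 mg/kg in PEG/ethanol 90:10; vehicle-dosed controls (n = 3). Bile and urine pooled over 0–24 h, acetonitrile-precipitated and profiled by HPLC/UV/MS (Hydro-RP column, PDA 200–550 nm, positive-ion full and data-dependent scans).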

[4] = tested on: Rattus norvegicus; experiment: Total plasma concentration in Sprague-Dawley rat at 1 mg/kg, po after 1 to 3 hrs by LC/MS/MS analysis; type: ADME, organism-based; design: dose 1 mg/kg, route oral; conditions: in vivo
[5] = Cmax in Sprague-Dawley rat at 10 mg/kg, po dosed as aqueous suspension of Labrafil M 1944CS/DMAC/polysorbate 80, 85:10:5 (v/v) after 2 to 4 hrs by LC/MS/MS analysis; type: ADME, organism-based; design: dose 10 mg/kg, route oral; conditions: in vivo
[6] = Clearance in Sprague-Dawley rat at 2 mg/kg, iv after 0.17 to 24 hrs by LC/MS/MS analysis; type: ADME, organism-based; design: dose 2 mg/kg, route intravenous; conditions: in vivo
[7] = tested on: Rattus norvegicus; experiment: Neurotoxicity in Sprague-Dawley rat assessed as alteration of motor coordination up to 60 mg/kg by rotarod test; type: toxicity, organism-based; design: dose 60 mg/kg; conditions: in vivo
[8] = Half life in Beagle dog at 2 mg/kg, iv by LC/MS/MS analysis; type: ADME, organism-based, Canis lupus familiaris; design: dose 2 mg/kg, route intravenous; conditions: in vivo
In short: (§2)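 Male beagle dogs (n = 4), 2 mg/kg iv in propylene glycol:ethanol 90:10 (v/v), 1 mL/kg infused over 5 min at 0.2 mL/kg/min; femoral vein blood at 0.17–24 h; plasma frozen at –20 °C, analysed by LC/MS/MS.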

[9] = Oral bioavailability in Sprague-Dawley rat at 10 mg/kg dosed as aqueous suspension of Labrafil M 1944CS/DMAC/polysorbate 80, 85:10:5 (v/v) after 0.25 to 24 hrs by LC/MS/MS analysis; type: ADME, organism-based; conditions: in vivo
[10] = Aqueous solubility at pH 6.5; type: physicochemical
[11] = Cmax in Beagle dog at 2 mg/kg, po dosed as aqueous suspension of 1% polysorbate 80 in 0.5% methylcellulose after 2 to 4 hrs by LC/MS/MS analysis; type: ADME, organism-based, Canis lupus familiaris; design: dose 2 mg/kg, route oral; conditions: in vivo
[12] = Volume of distribution at steady state in Beagle dog at 2 mg/kg, iv after 0.17 to 24 hrs by LC/MS/MS analysis; type: ADME, organism-based, Canis lupus familiaris; design: dose 2 mg/kg, route intravenous; conditions: in vivo, read-out: Vdss
In short: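 Male beagle dogs (n = 4) given 2 mg/kg iv in propylene glycol:ethanol 90:10 (v/v), 1 mL/kg infused over 5 min at 0.2 mL/kg/min. Plasma stored at –20 °C and analysed by LC/MS/MS after acetonitrile precipitation.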

[13] = tested on: Rattus norvegicus; experiment: Total plasma concentration in Sprague-Dawley rat at 0.56 mg/kg, po after 1 to 3 hrs by LC/MS/MS analysis; type: ADME, organism-based; design: dose 0.56 mg/kg, route oral; conditions: in vivo
[14] = tested on: Rattus norvegicus; experiment: Ex vivo receptor occupancy of CRF1 receptor in po dosed Sprague-Dawley rat brain parietal assessed as inhibition of [125I]sauvagine binding after 90 mins by autoradiography; type: functional, organism-based
[15] = Octanol-water partition coefficient, log D at pH 7.4; type: physicochemical
In short: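 Partitioning between octanol and water at pH 7.4.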

[16] = Clearance in Beagle dog at 2 mg/kg, iv after 0.17 to 24 hrs by LC/MS/MS analysis; type: ADME, organism-based, Canis lupus familiaris; design: dose 2 mg/kg, route intravenous; conditions: in vivo; in short: as §2
[17] = Dissociation constant, pKa by spectrophotometric titration method; type: physicochemical
In short: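 Spectrophotometric titration over pH 2–11 in varying acetonitrile/water mixtures, extrapolated to 0% cosolvent.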

[18] = Solubility in simulated gastric fluid; type: physicochemical; in short: as §1
[19] = AUC in Sprague-Dawley rat at 10 mg/kg, po dosed as aqueous suspension of Labrafil M 1944CS/DMAC/polysorbate 80, 85:10:5 (v/v) after 0.25 to 24 hrs by LC/MS/MS analysis; type: ADME, organism-based; design: time 0.25-24 hr, dose 10 mg/kg, route oral; conditions: plasma
[20] = Metabolic stability in NADPH-fortified human liver microsomes assessed as parent compound remaining at 10 uM after 30 mins by HPLC/UV/MS analysis; type: ADME, Microsome; conditions: read-out: Stability
In short: (§3)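 Pooled rat or human liver microsomes 1 mg/mL, 10 μM substrate, 100 mM potassium phosphate pH 7.4, 37 °C, started with NADPH-regenerating system (1.3 mM NADP+, 3.3 mM glucose-6-phosphate, 3.3 mM MgCl2, 0.5 U/mL G6PDH); GSH 5 mM in trapping runs. Sampled 0 and 30 min, acetonitrile quench; abundance as UV peak area (330–340 nm) fraction of all drug-related components by HPLC/UV/MS.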

[21] = Oral bioavailability in Beagle dog at 2 mg/kg dosed as aqueous suspension of 1% polysorbate 80 in 0.5% methylcellulose after 0.25 to 24 hrs by LC/MS/MS analysis; type: ADME, organism-based, Canis lupus familiaris; conditions: in vivo
[22] = tested on: Rattus norvegicus; experiment: Plasma free concentration in Sprague-Dawley rat at 1 mg/kg, po after 1 to 3 hrs by LC/MS/MS analysis; type: ADME, organism-based; design: dose 1 mg/kg, route oral; conditions: in vivo
[23] = tested on: Rattus norvegicus; experiment: Toxicity in Sprague-Dawley rat at 60 mg/kg after 2 weeks; type: organism-based; design: dose 60 mg/kg; conditions: in vivo, 336 h
[24] = tested on: Liver microsomes; experiment: Metabolic stability in NADPH-fortified rat liver microsomes assessed as GSH adduct formation at 10 uM after 30 mins by HPLC/UV/MS analysis; type: ADME, Microsome; conditions: 0.5 h; in short: as §3
[25] = Oral bioavailability in Sprague-Dawley rat at 10 mg/kg dosed as aqueous suspension of 1% polysorbate 80 in 0.5% methylcellulose after 0.25 to 24 hrs by LC/MS/MS analysis; type: ADME, organism-based; conditions: in vivo
[26] = Aqueous solubility at pH 1; type: physicochemical
[27] = molecular target: T1, Corticotropin-releasing factor receptor 1 (Rattus norvegicus, UniProt P35353); experiment: Displacement of [125I]Tyr-o-CRF from CRF1 receptor in rat frontal cortex homogenate by binding titration assay; type: tissue-based
T1 sequence (P35353 whole entry): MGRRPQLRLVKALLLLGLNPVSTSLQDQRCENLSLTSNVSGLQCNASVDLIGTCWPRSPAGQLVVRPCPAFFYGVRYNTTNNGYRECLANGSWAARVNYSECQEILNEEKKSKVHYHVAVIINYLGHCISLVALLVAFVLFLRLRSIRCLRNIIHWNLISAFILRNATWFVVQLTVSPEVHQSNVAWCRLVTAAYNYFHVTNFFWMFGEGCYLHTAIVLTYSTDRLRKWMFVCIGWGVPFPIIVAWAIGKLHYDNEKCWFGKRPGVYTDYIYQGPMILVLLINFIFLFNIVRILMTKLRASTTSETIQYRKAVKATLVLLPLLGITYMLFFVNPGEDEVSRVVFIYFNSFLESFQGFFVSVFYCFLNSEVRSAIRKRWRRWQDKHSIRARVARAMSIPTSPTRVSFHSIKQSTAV

solubility [1]: 7.4 µg/mL (≈ 18.3 µM) | concentration [2]: 83 nM | Activity [3]: 0.1% | concentration [4]: 45 nM | Cmax [5]: 1600 nM | clearance [6]: 29 mL/min/kg | half-life [8]: 1800 min | bioavailability [9]: 66% | solubility [10]: 4 µg/mL (≈ 9.87 µM) | Cmax [11]: 880 nM | Vd [12]: 13 L/kg | concentration [13]: 24 nM | Activity [14]: Dose-dependent effect | logD [15]: 3.9 | clearance [16]: 7.3 mL/min/kg | pKa [17]: < 2 | solubility [18]: 15 µg/mL (≈ 37 µM) | AUC [19]: 8.8 µM·h | remaining at 0.5 h, 10 µM [20]: 56% | bioavailability [21]: 53% | Cp(f) [22]: 1.6 nM | Activity [24]: 3% | bioavailability [25]: 31% | solubility [26]: 3 µg/mL (≈ 7.4 µM) | IC50 [27]: 0.86 nM
SMILES: COC[C@H](C1CC1)n1cc(C#N)nc(Nc2cc(C)c(OC(F)F)nc2C)c1=O
Activity [7]: Non-toxic | Activity [23]: Non-toxic
